Key:
Rattus norvegicus [1] = assay: Ability to inhibit norepinephrine uptake in rat atria was determined at 486 umol/kg; assay type: functional
Procedure, shortened: (§1)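 Male Sprague-Dawley rats (120 ± 10 g) got the dose in 0.9% saline with 0.1% ascorbic acid, 0.2 mL i.v. via the left femoral vein under light halothane. Controls got vehicle. At 24 h, atria were cut into four 10-15 mg pieces and incubated 30 min at 37 °C under 95% O2/5% CO2 in Krebs-Ringer bicarbonate (pH 7.35) with 10^-7 M [3H]NE. A 10 min washout followed, then HClO4 extracts were counted. Inhibition = control minus treated, 12 determinations from 3 rats, mean ± SD.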

Rattus norvegicus [2] = assay: Ability to inhibit norepinephrine uptake in rat atria was determined at 365uM/kg; b denotes 'Rats expired with in 30 min after injection'; assay type: functional, organism-based; procedure, shortened: as §1
Rattus norvegicus [3] = assay: Ability to inhibit norepinephrine uptake in rat atria was determined at 486uM/kg; b denotes 'Rats expired with in 30 min after injection'; assay type: functional, organism-based; procedure, shortened: as §1
Rattus norvegicus [4] = assay: Ability to inhibit norepinephrine uptake in rat atria was determined at 24 uM/kg; assay type: functional; procedure, shortened: as §1
Rattus norvegicus [5] = assay: Ability to inhibit norepinephrine uptake in rat atria was determined at 243uM/kg; b denotes 'Rats expired with in 30 min after injection'; assay type: functional, organism-based; procedure, shortened: as §1
Rattus norvegicus [6] = assay: Ability to inhibit norepinephrine uptake in rat atria was determined at 49 uM/kg; assay type: functional; procedure, shortened: as §1
Rattus norvegicus [7] = assay: Ability to inhibit norepinephrine uptake in rat atria was determined at 73 uM/kg; assay type: functional; procedure, shortened: as §1
Rattus norvegicus [8] = assay: Ability to inhibit norepinephrine uptake in rat atria was determined at 97 umol/kg; assay type: functional; procedure, shortened: as §1
Rattus norvegicus [9] = assay: Ability to inhibit norepinephrine uptake in rat atria was determined at122uM/kg; b denotes 'Rats expired with in 30 min after injection'; assay type: functional, organism-based; procedure, shortened: as §1
Rattus norvegicus [10] = assay: Ability to inhibit norepinephrine uptake in rat atria was determined at 730uM/kg; b denotes 'Rats expired with in 30 min after injection'; assay type: functional, organism-based; procedure, shortened: as §1
Rattus norvegicus [11] = assay: Ability to inhibit norepinephrine uptake in rat atria was determined at 365 umol/kg; assay type: functional; procedure, shortened: as §1
Rattus norvegicus [12] = assay: Ability to inhibit norepinephrine uptake in rat atria was determined at 243 umol/kg; assay type: functional; procedure, shortened: as §1
Rattus norvegicus [13] = assay: Ability to inhibit norepinephrine uptake in rat atria was determined at 122 umol/kg; assay type: functional; procedure, shortened: as §1

Work on `NCCc1cc(O)c(Cl)cc1O` yielded an inhibition in vivo at 486 µmol/kg (Rattus norvegicus [1]) of 0%.

`NCCc1cc(O)c(N)cc1O` was tested, and the inhibition (Rattus norvegicus [2]) was “Rats expired within 30min after injection”, the inhibition (Rattus norvegicus [3]) was “Rats expired within 30min after injection” and the Inhibition (Rattus norvegicus [4]) was 20%. For the same compound, the inhibition (Rattus norvegicus [5]) was “Rats expired within 30min after injection”, the Inhibition (Rattus norvegicus [6]) was 60% and the Inhibition (Rattus norvegicus [7]) was 80%. For the same compound, the inhibition in vivo at 97 µmol/kg (Rattus norvegicus [8]) was 91%, the inhibition (Rattus norvegicus [9]) was “Rats expired within 30min after injection” and the inhibition (Rattus norvegicus [10]) was “Rats expired within 30min after injection”.

Work on `NCCc1cc(O)c(C(=O)O)cc1O` yielded an inhibition in vivo at 486 µmol/kg (Rattus norvegicus [1]) of 0%.

Work on `N#Cc1cc(O)c(CCN)cc1O` yielded an inhibition in vivo at 486 µmol/kg (Rattus norvegicus [1]) of 0%.

With `COc1cc(O)c(CCN)cc1O` the inhibition in vivo at 365 µmol/kg (Rattus norvegicus [11]) was 26%, the inhibition (Rattus norvegicus [3]) was “Rats expired within 30min after injection” and the inhibition (Rattus norvegicus [10]) was “Rats expired within 30min after injection”.

For `NCCc1cc(O)ccc1O`, the inhibition in vivo at 486 µmol/kg (Rattus norvegicus [1]) was 0%.

With `NCCc1cc(O)c(O)cc1O` [OXIDOPAMINE] the inhibition in vivo at 486 µmol/kg (Rattus norvegicus [1]) was 87%, the Inhibition (Rattus norvegicus [4]) was 45% and the inhibition in vivo at 243 µmol/kg (Rattus norvegicus [12]) was 85%. For the same compound, the Inhibition (Rattus norvegicus [6]) was 68%, the Inhibition (Rattus norvegicus [7]) was 74% and the inhibition in vivo at 97 µmol/kg (Rattus norvegicus [8]) was 79%. It also gave an inhibition in vivo at 122 µmol/kg (Rattus norvegicus [13]) of 79%.

Compound `NCCc1cc(O)c(Br)cc1O` has an inhibition in vivo at 243 µmol/kg (Rattus norvegicus [12]) of 10% and an inhibition in vivo at 122 µmol/kg (Rattus norvegicus [13]) of 0%.

Compound `NCCc1cc(O)c([N+](=O)[O-])cc1O` has an inhibition in vivo at 486 µmol/kg (Rattus norvegicus [1]) of 0%.

In the case of `Cc1cc(O)c(CCN)cc1O`, the inhibition in vivo at 365 µmol/kg (Rattus norvegicus [11]) is reported as 24%, the inhibition (Rattus norvegicus [3]) is reported as “Rats expired within 30min after injection” and the inhibition in vivo at 243 µmol/kg (Rattus norvegicus [12]) is reported as 27%. The Inhibition (Rattus norvegicus [7]) was 16%, the inhibition in vivo at 122 µmol/kg (Rattus norvegicus [13]) was 19% and the inhibition (Rattus norvegicus [10]) was “Rats expired within 30min after injection”.

Reference: ChEMBL document CHEMBL1122635, “Synthesis and physicochemical and neurotoxicity studies of 1-(4-substituted-2,5-dihydroxyphenyl)-2-aminoethane analogues of 6-hydroxydopamine” (1984)
